The values that follow come from PubChem BioAssay.

Inconclusive results are not listed. Activity calls are given as the source filed them.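 How the source made its calls, unless noted: active means inhibition over a set limit, the all-compound mean plus 3 SD, in both replicate runs; inconclusive means over that limit in just one replicate run; inactive means at or under that limit in both runs.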

Test [1] is described as follows: OD615 S. cerevisiae growth inhibition, permissive medium, pilot counter-assay, permissive growth control for S. cerevisiae lifespan shortening project (AID 705;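 active means growth inhibition above 25% in both replicates, a cutoff set 3 SD above the mean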). As to conditions: OD615, 24 h, at 10 µM, stronger effect = higher value. Put shortly: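 assay system = Saccharomyces cerevisiae strain carrying genetically modified DeaD replicative-lifespan system | medium = SC raffinose/galactose permissive medium | dosing = 10 µM single dose, 0.25% DMSO | schedule = 24 h compound exposure at 30 °C after 4 h pre-growth | measured by = OD at 615 nm | read-out basis = growth inhibition from lowered OD615 after 24 h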

Test [2] can be described thus: Restrictive medium S. cerevisiae growth inhibition, OD615, pilot screen of yeast lifespan reduction project, restrictive growth control (AID 706;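 active means growth inhibition above a set limit, 3 SD over mean compound inhibition, in both replicates, cut at about 43% in these data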). Conditions: OD615, 48 h, at 10 µM, stronger effect = higher value. Put shortly: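 Buffer or medium: CSMM-D glucose medium. Material: genetically modified Saccharomyces cerevisiae, DeaD replicative lifespan assay strain. Times: 48 h compound exposure at 30 °C. Measured by: optical density at 615 nm.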

Test [3] in a line: viability gain of MRP-1-high H69AR cells under doxorubicin, pilot screen, MRP-1 activator project, CellTiter-Glo, duplicate (AID 807;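 active means viability increase at or above a cutoff of the median across tested compounds plus 3 SD, cut at about 8.5% in these data, passing the limit was not always enough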;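 further: compound pretreatment 18-22 h then 72 h combined with doxorubicin; 0% = doxorubicin alone and 100% = vehicle without doxorubicin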). As to conditions: H69AR viability with doxorubicin, CellTiter-Glo luminescence; at 10 µM; stronger effect = higher value. On the technique in general: Cellular ATP, detected with luciferase, serves as a proxy for viable cell number.
Test [4] is described as follows: growth suppression of beta-catenin knockout HCT116, pilot screen, human colon tumor cells (AID 823;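 active means cell viability at or below a set limit in both duplicate runs, the limit being the all-compound median minus 4 SD, cut at about 23% in these data, passing the limit was not always enough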;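 further: 0% = wells killed by 20 µM Hyamine and 100% = untreated DMSO cell wells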). As to conditions: CellTiter-Glo, 60 h, at 10 µM, stronger effect = lower value.
A short description of test [5]: growth suppression of PTEN-deleted HCT116, pilot screen, cell-based, HCT116 clonal line, CellTiter-Glo (AID 824;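 active means viability at or below 27.92% in each of two runs, the all-compound median minus 4 SD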;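 further: 0% = 20 µM Hyamine control and 100% = vehicle cell control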). Conditions: 60 h, at 10 µM, stronger effect = lower value.
A short description of test [6]: inhibitors of the yeast RAM network, pilot screen, dse1pr::URA3 reporter, 5-FOA selection (AID 869).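 Further: 0% = DMSO wells with no growth and 100% = 10 µM 1-NA-PP1 with full growth; RAM network block rescues cells from 5-FOA so hits raise OD615 growth.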 As to conditions: S. cerevisiae dse1pr::URA3 5-FOA growth, OD615, 2 d, at 10 µM, stronger effect = higher value.
A short description of test [7]: RAM signaling pathway blockade in yeast – S. cerevisiae, Pdr1DBD-CYC8 efflux-inhibited sensitized strain, primary screen (AID 1298;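 active means RAM network inhibition above 8.4% in each of two replicates, 3 SD over the compound average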;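 further: 0% = DMSO untreated cells without growth and 100% = 10 µM 1-NA-PP1 full growth; higher means more yeast growth rescued from 5-FOA killing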). Conditions: S. cerevisiae cbk1-as DSE1-URA3 strain, 5-FOA growth OD615, 2 d; at 50 µM; stronger effect = higher value.
Test [8] is described as follows: Recombinant Mtb pantothenate synthetase (PanC) inhibitors, coupled enzyme, confirmatory (AID 375; call rule not given here). Conditions: coupled enzyme assay; measured here: coupling enzymes IC50 repeat trials unless noted.
For test [9], the target named is Pantothenate synthetase (Mycobacterium tuberculosis (strain ATCC 25618 / H37Rv)) (UniProt P9WIL5). The description is as above. Conditions: coupled enzyme assay; at 10 µM, stronger effect = higher value.

What is called viability is a read-out of living cells in per cent, often relative to untreated cells. For orientation: inhibition means the change of the read-out against control, counted positive when it falls. For orientation: IC50 means the point on the concentration scale where inhibition reaches its midpoint.

Sequence of Pantothenate synthetase (Mycobacterium tuberculosis (strain ATCC 25618 / H37Rv)) (P9WIL5 whole entry, looked up): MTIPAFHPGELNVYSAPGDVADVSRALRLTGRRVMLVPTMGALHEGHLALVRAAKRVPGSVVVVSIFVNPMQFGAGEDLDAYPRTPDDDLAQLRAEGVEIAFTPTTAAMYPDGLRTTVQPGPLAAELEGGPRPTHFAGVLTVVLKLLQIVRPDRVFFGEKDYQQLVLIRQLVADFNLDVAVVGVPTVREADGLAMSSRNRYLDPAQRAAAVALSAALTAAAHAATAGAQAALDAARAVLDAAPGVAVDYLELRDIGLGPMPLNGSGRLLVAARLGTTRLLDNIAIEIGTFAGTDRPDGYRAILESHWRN

With `CC1CCCCN1CC(=O)c1ccc2cc[nH]c2c1` (centres undefined), the growth inhibition is -4.76% (inactive) in [1] and 3.28% (inactive) in test [2]. For the same compound, the viability increase in [3] was -2.48% (inactive). For the same compound, the viability in test [4] was 98.1% (inactive); in [5], 89.4% (inactive). Moreover, the inhibition in [6] was 1.31% (inactive). In test [7], the RAM network inhibition was 2.76% (inactive).

Regarding `COc1ccc(C2C(C(=O)N3CCC4(CC3)OCCO4)c3cc(OC)c(OC)cc3C(=O)N2C)cc1` (centres undefined), the growth inhibition in test [1] was -15.2% (inactive); in test [2], -29% (inactive). Also, in [3], the viability increase was -2.58% (inactive). Besides, the viability was 98% (inactive) in test [4] and 99.4% (inactive) in test [5]. The inhibition in test [6] is 1.61% (inactive). In addition, the RAM network inhibition in test [7] is 0.93% (inactive).

Turning to `COC(=O)c1ccc(CN2CCN(Cc3ccccc3)CC2)cc1`, the growth inhibition in [1] was -18.9% (inactive); in test [2], -15.9% (inactive). In test [3], the viability increase is -1.15% (inactive). Besides, the viability in test [4] is 94.5% (inactive); in test [5], 90.8% (inactive). The inhibition in [6] is 1.31% (inactive). The RAM network inhibition in [7] was 1.37% (inactive).

As to `CCC(=O)N1CC(=O)Nc2ccc(F)cc2C1c1ccccc1` (centres undefined), the growth inhibition is -9.43% (inactive) in test [1] and -11.4% (inactive) in test [2]. For the same compound, in test [3], the viability increase is -1% (inactive). Besides, the viability was 92.2% (inactive) in test [4] and 90.9% (inactive) in [5]. In addition, the inhibition in test [6] is 2.25% (inactive). Further, in test [7], the RAM network inhibition is 3.64% (inactive).

Turning to `C=Cn1ccnc1P(=S)(c1c(C)nn(-c2ccccc2)c1C)c1nccn1C=C`, the growth inhibition in [1] is 0.15% (inactive); in test [2], 13.2% (inactive). Besides, the viability increase in [3] is -2.8% (inactive). For the same compound, the viability is 93.8% (inactive) in test [4] and 90.2% (inactive) in test [5]. In addition, in test [6], the inhibition was 1.75% (inactive). The RAM network inhibition in [7] was 5.43% (inactive).

In the case of `COc1cc(C2SCC(=O)Nc3c2c(=O)[nH]n3C2CCCCCC2)cc(OC)c1OC` (centres undefined), the growth inhibition is -22.7% (inactive) in [1] and -4.26% (inactive) in test [2]. In addition, the viability increase in test [3] was -2.62% (inactive). Besides, the viability in [4] was 92.6% (inactive). Further, the inhibition in test [6] was 2.39% (inactive). For the same compound, the RAM network inhibition in [7] was 2.76% (inactive).

Take `c1ccc2sc(C3CCCNC3)nc2c1` (centres undefined): the growth inhibition in test [1] is -10.6% (inactive); in test [2] it was -19.7% (inactive). The viability increase in test [3] was -1.16% (inactive). The viability in test [4] is 97.6% (inactive); in [5], 97.4% (inactive). The inhibition in test [6] was 2.33% (inactive). Besides, the RAM network inhibition in [7] is 0.56% (inactive).

Turning to `CCCOc1ccccc1C1SCC(=O)Nc2c1c(=O)[nH]n2C(C)CCC` (centres undefined), the growth inhibition in test [1] is -9.65% (inactive); in test [2], -5.25% (inactive). In addition, the viability increase in [3] is 1.02% (inactive). For the same compound, the viability in test [4] is 94% (inactive). Also, the inhibition in test [6] was 1.6% (inactive). In addition, the RAM network inhibition in test [7] is 1.25% (inactive).

For `C=Cn1ccnc1P(=S)(c1ccn(C)c1)c1nccn1C=C`, the results for the growth inhibition in [1] and in test [2] were -2.8% (inactive) and 18.6% (inactive), respectively. Further, in test [3], the viability increase was 0.29% (inactive). The results for the viability in [4] and in [5] were 100% (inactive) and 99.2% (inactive), respectively. The inhibition in [6] was 0.94% (inactive). The RAM network inhibition in test [7] is 1.45% (inactive).

Turning to `CN1CCN(CCC(C#N)(c2ccccc2)c2ccccc2)CC1`, the growth inhibition was -19.9% (inactive) in [1] and -7.5% (inactive) in [2]. For the same compound, the viability increase in test [3] is -2.94% (inactive). The viability in test [4] was 87% (inactive). Besides, the inhibition in test [6] is 1.81% (inactive). Moreover, the RAM network inhibition in test [7] was 0.63% (inactive).

Turning to `Cc1nc2ccc(Cl)cn2c1P(=S)(N1CCOCC1)N1CCOCC1`, the growth inhibition in test [1] is -10.4% (inactive); in test [2], 4.46% (inactive). In addition, the viability increase in test [3] was -2.81% (inactive). In test [4], the viability is 99.8% (inactive). Also, the inhibition in [6] is 0.175% (inactive). For the same compound, in [7], the RAM network inhibition is 5.03% (inactive).

As to `O=C(CN1CCOCC1)c1ccc2cc[nH]c2c1`, the growth inhibition in test [1] was -10.7% (inactive); in test [2], -1.26% (inactive). In addition, the viability increase in test [3] was 0.03% (inactive). Besides, the figures for the viability in test [4] and in test [5] were 105% (inactive) and 108% (inactive), respectively. Besides, the inhibition in test [6] was 0.035% (inactive). For the same compound, the RAM network inhibition in test [7] was 1.57% (inactive).

Regarding `CCc1sc(C(=O)N2CCC3(CC2)OCCO3)cc1Br`, the growth inhibition was -7.48% (inactive) in test [1] and -12.2% (inactive) in [2]. For the same compound, in test [3], the viability increase was -2% (inactive). The viability in [5] is 100% (inactive). Also, the inhibition in test [6] was 0.935% (inactive). In addition, the RAM network inhibition in [7] is 1.59% (inactive).

Turning to `COc1cc2c(cc1OC)C(C(=O)N1CCC3(CC1)OCCO3)C(c1ccccc1F)N(C)C2=O` (centres undefined), the growth inhibition is -3.76% (inactive) in [1] and 12% (inactive) in [2]. The viability increase in [3] was -3.17% (inactive). Besides, the viability in test [5] is 84.3% (inactive). Further, the inhibition in test [6] is 1.23% (inactive). Besides, the RAM network inhibition in [7] was 0.57% (inactive).

In the case of `CCOC(=O)c1cncn1C(C)c1ccccc1` (centres undefined), the growth inhibition is -15.6% (inactive) in [1] and 1.2% (inactive) in test [2]. In [3], the viability increase was -2.02% (inactive). Besides, the viability in [4] is 102% (inactive). Further, the inhibition in test [6] is 0.145% (inactive). Besides, the RAM network inhibition in [7] is 3.01% (inactive).

As to `Cc1ccc(Cn2ccc(NC(=O)c3cc(-c4ccc(Cl)cc4)on3)n2)cc1`, the half-inhibitory concentration (IC50) in [8] was > 100 µM. Also, the outcome in test [9] was inactive.

Consider `CCOC(=O)c1c(C)n(Cc2ccccc2)c2ccc(OCC(O)Cn3nc(C)nc3C)cc12` (centres undefined), for which the growth inhibition in test [1] is -0.525% (inactive); in test [2], 19.9% (inactive). Also, the viability increase in [3] is -0.16% (inactive). The viability is 82.7% (inactive) in [4] and 88.3% (inactive) in test [5]. For the same compound, the inhibition in test [6] is -0.42% (inactive). Further, in test [7], the RAM network inhibition was 0.63% (inactive).

Take `O/N=C1\CCC2CN(C3CCCCC3)CC2C1` (centres undefined): the growth inhibition is 8.11% (inactive) in test [1] and -1.4% (inactive) in test [2]. In [3], the viability increase is -1.85% (inactive). Also, the viability in test [4] is 109% (inactive); in [5] it was 97.9% (inactive). In test [6], the inhibition was 0.775% (inactive). In addition, the RAM network inhibition in test [7] was 0.94% (inactive).
